From ChEMBL document CHEMBL4765452, “Discovery of (E)-N-(4-methyl-5-(3-(2-(pyridin-2-yl)vinyl)-1H-indazol-6-yl)thiazol-2-yl)-2-(4-methylpiperazin-1-yl)acetamide (IHMT-TRK-284) as a novel orally available type II TRK kinase inhibitor capable of overcoming multiple resistant mutants” (Eur J Med Chem, 2020)
pEC50, pIC50: −log10 of the molar value. Activity calls are given as the source filed them. The rule behind the calls is not given here.

Legend:
[1] = Antiproliferative activity in mouse BAF3 cells assessed as growth inhibition after 72 hrs by CCK8 assay; assay type: cell-based
Outline: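 TEL- or LMNA-fusion isogenic BaF3 lines grown in RPMI 1640 with 10% FBS and 1% penicillin/streptomycin at 37 °C, 5% CO₂; suspension cells collected by spinning at 800 rpm for 4 min before use; growth inhibition scored as GI₅₀.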

[2] = AUC (0 to t) in Beagle dog at 5 mg/kg, po; assay type: ADME, organism-based, Canis lupus familiaris; set-up: dose 5 mg/kg; conditions: in vivo
Outline: (§1)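 Intravenous and oral arms were run in parallel in each species (mice, Sprague Dawley rats, beagle dogs). Exposure is reported as AUC0-t in ng/mL·h.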

[3] = Toxicity in mouse xenografted with mouse BAF3 cells harboring TEL fused TRKA assessed as effect on animals behaviour at 40 to 80 mg/kg, po administered once daily for 10 days; assay type: organism-based; conditions: in vivo, 240 h, dose 40-80 mg/kg/day, time 10 day
Outline: (§2)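 nu/nu mice were given subcutaneous right-flank implants in 1:1 DMEM/matrigel: 1 million BaF3 fusion cells or 5 million KM-12-LUC cells. Oral gavage started at 150–200 mm3 (xenograft) or 200–400 mm3 (allograft). Dosing used 40 or 80 mg/kg in HKI vehicle (0.5% methylcellulose/0.4% Tween 80 in ddH2O), with 5 mice per group. Body weight was recorded daily and behaviour observed.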

[4] = molecular target: T1, High affinity nerve growth factor receptor (Homo sapiens, UniProt P04629); assay: Inhibition of TRKA in human KM-12-LUC cells assessed as reduction in ERK1/2 phosphorylation at T202/Y204 residues after 2 hrs by Western blot analysis; assay type: cell-based, KM12-Luc
Outline: (§3)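 KM-12-LUC (TPM3-TRKA fused colon cancer cells) grown in RPMI 1640 with 10% FBS and 1% penicillin/streptomycin at 37 °C under 5% CO2. Serially diluted compound added for 2 h. Lysates western blotted for phospho-AKT (T308/S473) and phospho-ERK1/2 (T202/Y204).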
Target sequence in this assay (P04629 whole entry, the tested form may be a part): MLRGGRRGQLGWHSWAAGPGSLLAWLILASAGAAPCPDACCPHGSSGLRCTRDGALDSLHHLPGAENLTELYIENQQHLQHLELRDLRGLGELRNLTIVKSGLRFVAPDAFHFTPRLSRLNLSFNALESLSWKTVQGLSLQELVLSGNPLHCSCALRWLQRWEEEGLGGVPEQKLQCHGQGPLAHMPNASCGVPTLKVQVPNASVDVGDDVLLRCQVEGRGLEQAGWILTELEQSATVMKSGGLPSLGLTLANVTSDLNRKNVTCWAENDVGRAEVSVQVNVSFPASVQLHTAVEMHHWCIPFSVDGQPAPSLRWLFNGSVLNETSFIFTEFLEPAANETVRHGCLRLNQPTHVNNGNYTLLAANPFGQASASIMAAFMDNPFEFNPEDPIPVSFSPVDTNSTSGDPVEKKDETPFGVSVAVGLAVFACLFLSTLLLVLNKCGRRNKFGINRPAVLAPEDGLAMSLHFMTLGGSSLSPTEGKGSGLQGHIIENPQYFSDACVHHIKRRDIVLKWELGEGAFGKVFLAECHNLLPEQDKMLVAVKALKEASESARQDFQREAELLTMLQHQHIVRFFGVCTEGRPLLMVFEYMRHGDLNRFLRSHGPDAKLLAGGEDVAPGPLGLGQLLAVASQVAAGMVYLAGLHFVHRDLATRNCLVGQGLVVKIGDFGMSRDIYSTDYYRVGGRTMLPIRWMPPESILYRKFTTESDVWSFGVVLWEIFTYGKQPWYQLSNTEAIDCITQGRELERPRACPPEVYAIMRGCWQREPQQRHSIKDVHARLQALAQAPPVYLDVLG

BaF3 = assay: Antitumor activity against mouse BAF3 cells harboring TEL fused TRKA allografted in nude mouse assessed as tumor growth inhibition administered orally once daily for 10 days; assay type: functional, cell-based; conditions: dose 40-80 mg/kg/day, time 10.0 day
Outline: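 Nu/nu mice given 1 million BaF3 cells (TEL-TRKA, TEL-TRKB, TEL-TRKC, LMNA-TRKA-F589L or LMNA-TRKA-G667S) in DMEM, 1:1 with matrigel, injected subcutaneously into the right flank; oral gavage began at 200–400 mm³, 5 mice per group, compound in 0.5% methylcellulose/0.4% Tween 80 in ddH₂O, 10 days; tumor volume [(W²×L)/2] and body weight recorded daily; TGI versus vehicle.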

[5] = molecular target: T1, High affinity nerve growth factor receptor; assay: Inhibition of wild type TEL fused TRKA (unknown origin) transfected in mouse BAF3 cells assessed as growth inhibition after 72 hrs by CCK8 assay; assay type: cell-based
Target sequence in this assay (P04629 33-796 limits assumed): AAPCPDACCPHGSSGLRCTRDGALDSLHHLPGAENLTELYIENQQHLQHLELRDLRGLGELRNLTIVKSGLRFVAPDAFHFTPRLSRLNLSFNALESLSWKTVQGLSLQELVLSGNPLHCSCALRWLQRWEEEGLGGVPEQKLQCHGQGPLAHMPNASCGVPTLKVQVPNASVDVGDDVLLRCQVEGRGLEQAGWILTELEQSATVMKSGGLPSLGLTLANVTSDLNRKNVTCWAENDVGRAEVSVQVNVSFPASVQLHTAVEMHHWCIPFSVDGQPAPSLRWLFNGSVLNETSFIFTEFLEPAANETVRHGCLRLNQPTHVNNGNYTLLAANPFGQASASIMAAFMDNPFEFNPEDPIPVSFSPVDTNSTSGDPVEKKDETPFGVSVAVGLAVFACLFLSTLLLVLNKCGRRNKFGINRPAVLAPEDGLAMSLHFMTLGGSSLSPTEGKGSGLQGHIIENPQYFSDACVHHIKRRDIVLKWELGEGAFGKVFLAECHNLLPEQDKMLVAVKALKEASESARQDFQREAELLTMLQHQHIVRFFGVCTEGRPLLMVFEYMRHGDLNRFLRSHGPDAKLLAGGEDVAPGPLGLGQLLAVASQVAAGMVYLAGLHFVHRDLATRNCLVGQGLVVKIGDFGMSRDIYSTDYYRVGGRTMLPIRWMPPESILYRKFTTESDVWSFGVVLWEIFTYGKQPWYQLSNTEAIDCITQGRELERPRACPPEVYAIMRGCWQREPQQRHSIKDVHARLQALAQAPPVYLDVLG

[6] = Toxicity in mouse xenografted with mouse BAF3 cells harboring […] TRKA-F589L mutant assessed as effect on abnormal behaviour at 40 to 80 mg/kg, po administered once daily for 10 days; assay type: organism-based; conditions: in vivo, 240 h, dose 40-80 mg/kg/day, time 10 day; outline: as §2
[7] = AUC (0 to t) in mouse at 10 mg/kg, po; assay type: ADME, organism-based; set-up: dose 10 mg/kg; conditions: in vivo; outline: as §1
[8] = Inhibition of LMNA fused TRKA G667S mutant (unknown origin) transfected in mouse BaF3 cells assessed as reduction in phosphorylation at Y490 residue after 2 hrs by Western blot analysis; conditions: Homo sapiens, BaF3, 2 h
[9] = Apparent volume of distribution in mouse at 1 mg/kg, iv; assay type: ADME, organism-based; conditions: in vivo, read-out: Vz
[10] = Half life in mouse at 10 mg/kg, po; assay type: ADME, organism-based; conditions: in vivo
KM12-Luc [11] = assay: Induction of apoptosis in human KM-12-LUC cells assessed as increase in cleaved PARP level after 24 hrs by Western blot analysis; assay type: functional, cell-based; conditions: dose 0.01-10 µM
Outline: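 KM-12-LUC cells cultured in RPMI 1640 with 10% FBS and 1% penicillin/streptomycin at 37 °C, 5% CO2. Serially diluted compound added for 24 h. Apoptosis read by western blot for PARP cleavage, with β-actin as loading control.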

[12] = Inhibition of LMNA fused TRKA F589L mutant (unknown origin) transfected in mouse BaF3 cells assessed as reduction in phosphorylation at Y490 residue after 2 hrs by Western blot analysis; conditions: Homo sapiens, BaF3, 2 h
[13] = Apparent volume of distribution in Beagle dog at 5 mg/kg, po; assay type: ADME, organism-based, Canis lupus familiaris; conditions: in vivo
[14] = molecular target: Platelet-derived growth factor receptor beta (Homo sapiens, UniProt P09619); assay: Inhibition of TEL fused PDGFRbeta (unknown origin) transfected in mouse BAF3 cells assessed as growth inhibition after 72 hrs by CCK8 assay; assay type: cell-based
Outline: (§4)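 TEL-fusion isogenic BaF3 lines were built in-house and grown in RPMI 1640 with 10% FBS and 1% penicillin/streptomycin at 37 °C under 5% CO2. Cells were spun down before use.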

[15] = molecular target: T1, High affinity nerve growth factor receptor; assay: Inhibition of TRKA in human KM-12-LUC cells assessed as reduction in AKT phosphorylation at T308 residue after 2 hrs by Western blot analysis; assay type: cell-based, KM12-Luc; outline: as §3
Target sequence in this assay (P04629 whole entry, the tested form may be a part): as the sequence (P04629 whole entry, the tested form may be a part) above

[16] = molecular target: Mast/stem cell growth factor receptor Kit (Homo sapiens, UniProt P10721); assay: Inhibition of TEL fused KIT (unknown origin) transfected in mouse BAF3 cells assessed as growth inhibition after 72 hrs by CCK8 assay; assay type: cell-based; outline: as §4
[17] = Tmax in mouse at 10 mg/kg, po; assay type: ADME, organism-based; conditions: in vivo
Outline: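 Single-dose PK in mice, Sprague Dawley rats and beagle dogs, given i.v. (1 mg/kg) or p.o. (10 mg/kg mice and rats; 5 mg/kg dogs). AUC0-t, T1/2, Tmax and oral bioavailability (F) derived from plasma profiles.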

[18] = molecular target: T1, High affinity nerve growth factor receptor; assay: Inhibition of human TRKA by Z-LYTE or ADP-Glo assay
Outline: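 Purified kinase proteins tested biochemically in Z'LYTE or ADP-Glo format.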
Target sequence in this assay (P04629 whole entry, the tested form may be a part): as above

[19] = Toxicity in mouse xenografted with mouse BAF3 cells harboring […] TRKA-G667S mutant assessed as effect on abnormal behaviour at 40 to 80 mg/kg, po administered twice daily for 10 days; assay type: organism-based; conditions: in vivo, 240 h, dose 40-80 mg/kg, time 10 day; outline: as §2
[20] = Cmax in Sprague-Dawley rat at 10 mg/kg, po; assay type: ADME, organism-based; set-up: route oral, dose 10 mg/kg; conditions: in vivo
[21] = system: High affinity nerve growth factor receptor (Homo sapiens), P04629 [G595R]; assay: Inhibition of LMNA fused TRKA G595R mutant (unknown origin) transfected in mouse BAF3 cells assessed as growth inhibition after 72 hrs by CCK8 assay; assay type: cell-based
[22] = Apparent volume of distribution in Beagle dog at 1 mg/kg, iv; assay type: ADME, organism-based, Canis lupus familiaris; conditions: in vivo, read-out: Vz
[23] = Apparent clearance in mouse at 10 mg/kg, po; assay type: ADME, organism-based; conditions: in vivo, read-out: CLz/F (converted)
KM12-Luc [24] = assay: Induction of cell cycle arrest in human KM-12-LUC cells assessed as accumulation at G0/G1 phase at 0.01 to 10 uM after 24 hrs by PI/RNase staining based flow cytometric analysis; assay type: functional; conditions: dose 0.01-10 µM
Outline: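 KM-12-LUC cells treated with DMSO or serially diluted compound. Cells fixed in cold 70% ethanol overnight at −20 °C, then stained with PI/RNase buffer. Cell cycle distribution measured by flow cytometry.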

Sequence of High affinity nerve growth factor receptor (Homo sapiens), P04629 [G595R] (P04629 whole entry G595R, looked up, the tested form may be a part): as the sequence (P04629 whole entry, the tested form may be a part) above, with G595R counted along it
Sequence of Mast/stem cell growth factor receptor Kit (P10721 whole entry, the tested form may be a part): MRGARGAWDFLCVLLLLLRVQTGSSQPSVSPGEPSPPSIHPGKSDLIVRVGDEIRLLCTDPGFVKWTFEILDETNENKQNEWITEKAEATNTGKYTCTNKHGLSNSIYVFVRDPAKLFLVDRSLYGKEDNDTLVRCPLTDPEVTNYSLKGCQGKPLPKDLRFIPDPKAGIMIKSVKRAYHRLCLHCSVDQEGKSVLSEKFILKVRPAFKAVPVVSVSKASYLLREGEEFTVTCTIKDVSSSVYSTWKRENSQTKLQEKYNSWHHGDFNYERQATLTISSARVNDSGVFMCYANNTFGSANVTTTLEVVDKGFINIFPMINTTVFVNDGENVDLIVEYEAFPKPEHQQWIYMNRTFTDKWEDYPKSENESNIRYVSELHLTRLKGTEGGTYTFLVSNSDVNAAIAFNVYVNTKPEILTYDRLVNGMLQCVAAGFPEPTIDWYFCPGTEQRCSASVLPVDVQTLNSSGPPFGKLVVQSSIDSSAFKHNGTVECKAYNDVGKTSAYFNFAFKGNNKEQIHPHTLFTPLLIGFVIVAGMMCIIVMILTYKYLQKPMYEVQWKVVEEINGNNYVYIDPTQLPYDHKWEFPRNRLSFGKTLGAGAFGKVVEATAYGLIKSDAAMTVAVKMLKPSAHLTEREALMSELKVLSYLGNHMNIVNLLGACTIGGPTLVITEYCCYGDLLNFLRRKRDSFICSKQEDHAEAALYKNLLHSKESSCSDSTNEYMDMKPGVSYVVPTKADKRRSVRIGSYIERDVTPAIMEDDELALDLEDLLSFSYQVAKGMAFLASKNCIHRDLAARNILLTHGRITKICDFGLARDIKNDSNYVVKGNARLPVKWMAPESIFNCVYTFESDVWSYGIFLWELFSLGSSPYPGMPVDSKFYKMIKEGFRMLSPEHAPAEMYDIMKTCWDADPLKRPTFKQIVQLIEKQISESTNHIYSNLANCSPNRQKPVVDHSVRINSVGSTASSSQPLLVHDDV
Sequence of Platelet-derived growth factor receptor beta (P09619 whole entry, the tested form may be a part): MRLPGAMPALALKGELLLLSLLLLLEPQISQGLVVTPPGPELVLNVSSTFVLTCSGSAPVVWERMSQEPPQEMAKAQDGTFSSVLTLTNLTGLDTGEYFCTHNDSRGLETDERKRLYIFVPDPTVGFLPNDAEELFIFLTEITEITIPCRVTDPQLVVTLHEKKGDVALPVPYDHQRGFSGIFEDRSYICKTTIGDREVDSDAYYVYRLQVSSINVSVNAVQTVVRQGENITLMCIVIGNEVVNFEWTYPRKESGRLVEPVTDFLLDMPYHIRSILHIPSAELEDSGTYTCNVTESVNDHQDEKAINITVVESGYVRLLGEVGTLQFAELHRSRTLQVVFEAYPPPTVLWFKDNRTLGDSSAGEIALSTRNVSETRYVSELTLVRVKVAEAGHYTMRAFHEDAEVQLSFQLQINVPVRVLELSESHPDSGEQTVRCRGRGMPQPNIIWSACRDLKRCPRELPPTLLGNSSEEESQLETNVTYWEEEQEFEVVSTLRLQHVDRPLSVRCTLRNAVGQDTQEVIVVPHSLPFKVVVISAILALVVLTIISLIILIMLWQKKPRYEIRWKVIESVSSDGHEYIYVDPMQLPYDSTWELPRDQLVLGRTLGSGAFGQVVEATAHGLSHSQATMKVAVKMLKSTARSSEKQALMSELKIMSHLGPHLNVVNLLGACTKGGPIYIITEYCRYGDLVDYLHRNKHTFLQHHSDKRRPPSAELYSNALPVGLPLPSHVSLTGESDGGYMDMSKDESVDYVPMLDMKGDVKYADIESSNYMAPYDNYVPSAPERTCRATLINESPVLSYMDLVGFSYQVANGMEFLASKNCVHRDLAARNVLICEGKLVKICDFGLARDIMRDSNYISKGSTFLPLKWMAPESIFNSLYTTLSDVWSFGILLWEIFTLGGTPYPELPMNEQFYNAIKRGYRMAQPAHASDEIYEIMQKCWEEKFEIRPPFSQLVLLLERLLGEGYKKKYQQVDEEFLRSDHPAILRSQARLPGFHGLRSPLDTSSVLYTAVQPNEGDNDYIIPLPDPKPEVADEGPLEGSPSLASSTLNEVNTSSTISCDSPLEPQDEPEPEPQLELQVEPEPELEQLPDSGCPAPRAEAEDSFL

In the case of `Cc1nc(NC(=O)CN2CCN(C)CC2)sc1-c1ccc2c(/C=C/c3ccccn3)n[nH]c2c1`, the GI50 at 72 h [1] was 1400 nM, the AUC(0-t) [2] was 464 ng·h/mL and the Activity [3] was “Non-Toxic”. The pEC50 [4] was greater than 7.52, the Activity (BaF3) was “Dose-dependent effect” and the GI50 [5] was 8.5 nM. The Activity [6] was “Non-Toxic”, the AUC(0-t) [7] was 1430 ng·h/mL and the pEC50 [8] was 7.13. The Vd [9] was 4.93 L/kg, the t1/2 [10] was 3.4 h and the Activity (KM12-Luc [11]) was “Dose-dependent effect”. It also gave a pEC50 [12] of 7.68, a Vz [13] of 149.26 L/kg and a GI50 [14] of 1.4 nM. It also gave a pEC50 [15] greater than 7.52, a GI50 [16] of 923 nM and a Tmax [17] of 1.5 h. The pIC50 [18] was 7.98, the Activity [19] was “Non-Toxic” and the Cmax [20] was 139 ng/mL. For the same compound, the GI50 [21] was 194 nM, the Vd [22] was 17.5 L/kg and the CL/F [23] was 108 mL/min/kg. The Activity (KM12-Luc [24]) was “Active”.
